Assay outcomes as filed in PubChem.
CXCR6 block = CXCR6 (human) receptor inhibition; inhibition, % at 20 µM; CHO-K1 PathHunter CXCR6 beta-arrestin, luminescence; 0.36% of 360,000 active; O00574; in the data active means inhibition above about 34%, passing the limit was not always enough;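 further: antagonist mode with CXCL16 agonist at 10 nM final; 0% = 10 nM CXCL16 with DMSO and 100% = unstimulated wells without agonist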
CCR6 antag = antagonists of human CCR6 receptor. P51684. inhibition, % at 20 µM. 0.49% of 340,000 active. CHO-K1 CCR6 PathHunter beta-arrestin, luminescence, CCL20-stimulated;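 active means compounds whose inhibition of the agonist-driven luminescence signal at 20 µM reaches about 50%, limit read from the data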;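 further: cells stimulated with CCL20 at 14 nM final; plate controls were DMSO with CCL20 for no effect and DMSO without agonist for full effect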
EBI2 block = antagonists of human EBI2 receptor; P32249; 0.81% of 360,000 active; EBI2 beta-arrestin recruitment, luminescence, 7a,25-OHC stimulated; inhibition, % at 5 µM; in the data active means inhibition above about 38%;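 further: enzyme fragment complementation signal reports receptor beta-arrestin coupling in cells; 0% = agonist plus DMSO wells and 100% = wells without agonist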
APJ agonist = agonists of human APJ apelin receptor. P35414. CHO-K1 APJ PathHunter beta-arrestin, luminescence; 0% DMSO wells, 100% apelin. activation, % at 20 µM. 0.11% of 330,000 active. AID 2520;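 active means activation more than six SD over the plate average, tested at 20 µM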;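 further: 0% = DMSO alone and 100% = apelin-13 at 10 nM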
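system = engineered CHO-K1 APJ arrestin reporter cells | input = 1000 cells per well | timing = overnight seeding, 90 min compound at 25 °C, 1 h detection | measured by = enzyme-fragment complementation luminescence | read-out = beta-arrestin recruitment to APJ as agonist activity, luminescent signal | control set = negative DMSO alone, positive Apelin-13 at 10 nM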
Beta2AR agonist = agonists of human beta-2 adrenergic receptor inducing internalization. response, % (test concentration not listed). Am2.2-beta2AR cells, FAP receptor internalization, flow cytometry. 0.43% of 340,000 active. P07550;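 active means response above a set limit, near 3 SD of response in nonfluorescent compounds, cut at about 42% in these data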
Target sequence (P07550 whole entry, looked up): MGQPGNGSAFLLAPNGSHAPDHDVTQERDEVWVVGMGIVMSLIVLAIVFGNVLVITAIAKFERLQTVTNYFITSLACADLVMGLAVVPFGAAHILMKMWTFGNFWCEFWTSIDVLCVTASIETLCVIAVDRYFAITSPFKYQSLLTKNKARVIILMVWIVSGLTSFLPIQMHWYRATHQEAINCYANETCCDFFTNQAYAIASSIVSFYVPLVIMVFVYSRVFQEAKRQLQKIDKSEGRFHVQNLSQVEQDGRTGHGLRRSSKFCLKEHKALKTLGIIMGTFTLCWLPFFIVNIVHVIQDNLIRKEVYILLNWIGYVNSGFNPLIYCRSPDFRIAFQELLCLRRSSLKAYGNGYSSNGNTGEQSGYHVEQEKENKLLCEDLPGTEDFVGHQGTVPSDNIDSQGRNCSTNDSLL
APJ antagonist = APJ receptor antagonism; P35414; CHO-K1 APJ beta-arrestin complementation, luminescence; inhibition, % at 20 µM; 0.32% of 330,000 active;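 active means inhibition above about 40% at 20 µM, limit read from the data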;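 further: cells challenged with 10 nM apelin-13 agonist together with compound; plate controls were apelin-13 plus DMSO wells for no effect and DMSO wells lacking apelin-13 for full effect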
EBI2 antag conf = EBI2 (human) antagonism, single concentration confirmation; shares compounds with EBI2 block; EBI2 beta-arrestin luminescence, 7a,25-OHC antagonism; 29% of 2,400 active; inhibition, % at 5 µM;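 active means inhibition of at least 50%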
EBI2 agonist = EBI2 agonism counter-screen. shares compounds with EBI2 block. EBI2-expressing cells, agonist mode, luminescence, 60 min; 0% vehicle, 100% 7α,25-dihydroxycholesterol control. activation, % at 5 µM. 2,400 tested, under 10 active;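 active means activation of at least 50%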
bGal counter = counter-screen for EBI2 antagonists: E. coli beta-galactosidase inhibition; shares compounds with EBI2 block; purified beta-galactosidase, luminescent Galacton Star, 15 min; inhibition, % at 5 µM; 1% of 2,400 active; AID 652176;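 active means replicate-average signal at least 3 plate SD below neutral wells, shown as high inhibition, flagging enzyme-inhibiting false positives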;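 further: 0% = DMSO wells with enzyme and 100% = wells lacking enzyme; higher means stronger loss of beta-gal luminescence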
* hit, by the source's call; i = inactive; . = not tested or not shown; ! = a repeat was not active. In the library only some 1.8% were active in any assay of this set; here they are far more common.

SMILES | CXCR6 block | CCR6 antag | EBI2 block | APJ agonist | Beta2AR agonist | APJ antagonist | EBI2 antag conf | EBI2 agonist | bGal counter
CC(=O)Nc1ccc(S(=O)(=O)N2CCC(C(=O)NCCC(=O)Nc3ccccc3)CC2)cc1 | 0 | 10 | 0 | -1 | 18 | -19 | . | . | .
CCNC(=O)C1CCCN(C(=O)c2ccc(C#N)cc2)CC1 (centres undefined) | 4 | . | -6 | . | . | . | . | . | .
COc1ccc2oc(C(=O)OCC(=O)Nc3ccc(C(=O)N(C)C)cc3)c(C)c2c1 | 1 | 1 | -10 | 4 | -1 | 14 | . | . | .
CSc1nc2ccccc2n1Cc1c(Cl)cccc1Cl | -5 | 2 | -2 | 2 | 7 | 4 | . | . | .
N#Cc1ccccc1OCC(=O)Nc1nc(-c2ccccn2)cs1 | 8 | . | 0 | . | . | . | . | . | .
NS(=O)(=O)c1cccc(NC(=O)c2cc(=O)c3ccccc3o2)c1 | 2 | 4 | -5 | -1 | 0 | -10 | . | . | .
O=[N+]([O-])c1cc2cccnc2c2ncccc12 | 10 | -6 | 14 | 0 | . | -5 | . | . | .
O=C(Nc1ccccc1-c1ccccc1)c1ccc(Cl)c([N+](=O)[O-])c1 | -12 | 22 | 53* | -1 | 28 | 7 | 38 | 0 | -1
Cc1cc(C)c(S(=O)(=O)N(C2=NCCS2)S(=O)(=O)c2c(C)cc(C)cc2C)c(C)c1 | -1 | 15 | 56* | -2 | 1 | 6 | 18 | 0 | -4
CN(/C=C/C(=O)C(F)(F)F)Cc1ccccc1 | 0 | -16 | 39* | 0 | 2 | -16 | 6 | 0 | 11
O=C(Nc1ccc2ccccc2c1)c1ccc(NS(=O)(=O)c2ccc(Br)s2)cc1 | -7 | 1 | 44* | 3 | 11 | -32 | 15 | 1 | 3
CCCc1nc2ccc(NC(=O)c3cccs3)cc2c(=O)n1Cc1ccc(Cl)cc1 | 2 | -9 | 43* | -2 | 6 | 6 | 20 | 3 | 6
Cc1nc(C)c(-c2csc(Nc3ccc(N)cc3)n2)s1 | -11 | 10 | 16 | 6 | 6 | -24 | . | . | .
CCCN1C(=O)/C(=C/C=C2\N(CC)c3ccccc3C2(C)C)SC1=S | 20 | 34 | 37 | -12 | i | 15 | . | . | .
O=C(Nc1cccc(OC(F)(F)F)c1)c1ccc(-c2cccnc2)c2ccoc12 | -2 | . | 38* | . | . | . | 29 | -1 | -15
COCC(C)n1c(-c2ccc3c(c2)NC(=O)CO3)csc1=Nc1ccc(OC(F)F)cc1 (centres undefined) | 26 | 62*! | 58* | -4 | -65 | 7 | 58*! | 0 | 1
CC(C)NC(=O)C1(C)CN(S(C)(=O)=O)CC(=O)N1Cc1ccco1 (centres undefined) | . | . | -5 | . | . | . | . | . | .
O=C(NCC(c1ccccc1Cl)N1CCCC1)C1CCN(C(=O)Nc2ccccc2)CC1 (centres undefined) | -2 | 10 | 53* | -4 | 12 | -5 | 14 | 0 | -13
CC(C)(C)c1ccc(C(=O)N2CCC2(C)C(=O)NS(=O)(=O)c2ccccc2Cl)cc1 (centres undefined) | 5 | . | -1 | . | . | . | . | . | .
CN(CCC#N)C(=O)COC(=O)c1ccccc1C(=O)c1ccc(Cl)c([N+](=O)[O-])c1 | 19 | -5 | 13 | . | 25 | . | . | . | .
Cc1ccccc1CSCCNC(=O)CN(c1ccc2c(c1)OCO2)S(C)(=O)=O | 0 | 17 | -1 | 1 | 14 | 14 | . | . | .
COc1ccccc1N(CC(=O)NCCSc1ccccc1)S(=O)(=O)c1ccccc1 | 3 | 18 | 50* | -4 | 6 | -25 | 33 | -2 | -7
